Common to all, as to type: functional
Assay [1] has as its system Klebsiella pneumoniae. Kind of assay: Antimicrobial activity against multidrug-resistant Klebsiella pneumoniae isolates assessed as susceptible isolates by microdilution method. The method, boiled down:
(§1)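 Broth microdilution MICs following CLSI, in cation-adjusted Mueller-Hinton broth, using custom-made panels that include piperacillin-tazobactam. Tested against 102 multidrug-resistant clinical Klebsiella pneumoniae isolates, a subset of 25 of which produce KPC carbapenemase. Cephalosporin-clavulanate combinations use clavulanate at a constant 4 mg/liter. Susceptible and resistant categories are assigned by CLSI criteria.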

Assay [2] has as its system Klebsiella pneumoniae. Description: Antimicrobial activity against multidrug-resistant Klebsiella pneumoniae isolates by microdilution method. The method in brief:
as §1

In assay [3] the test system is Klebsiella pneumoniae. Description: Antimicrobial activity against beta lactamase KPC-producing Klebsiella pneumoniae isolates by microdilution method. The method in brief:
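Broth microdilution MICs following CLSI, in cation-adjusted Mueller-Hinton broth, using custom-made panels that include piperacillin-tazobactam. Cephalosporin-clavulanate combinations use clavulanate at a constant 4 mg/liter. Susceptible and resistant categories are assigned by CLSI criteria.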

Assay [4] deals with Klebsiella pneumoniae. Kind of assay: Antimicrobial activity against beta lactamase KPC-producing Klebsiella pneumoniae isolates assessed as susceptible isolates by microdilution method. The method, boiled down: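 Broth microdilution in cation-adjusted Mueller-Hinton broth following CLSI criteria, using customized panels that included piperacillin-tazobactam. MICs were read as the endpoint, and susceptibility was categorized by CLSI criteria.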

Assay [5] has as its system Klebsiella pneumoniae. Kind of assay: Antimicrobial activity against multidrug-resistant Klebsiella pneumoniae isolates assessed as susceptible isolates by microdilution method in presence of beta-lactamase inhibitor Tazobactam. The method in brief:
as §1

Assay [6] relates to Klebsiella pneumoniae. Kind of assay: Antimicrobial activity against beta lactamase KPC-producing Klebsiella pneumoniae isolates assessed as susceptible isolates by microdilution method in presence of beta-lactamase inhibitor Tazobactam. The method, boiled down: (§2)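 Broth microdilution in cation-adjusted Mueller-Hinton broth following CLSI criteria, using customized panels that included piperacillin-tazobactam. The 25 clinical KPC-producing K. pneumoniae isolates belong to a set of 102 multidrug-resistant strains. MICs were read as the endpoint, and susceptibility was categorized by CLSI criteria.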

For assay [7], the system named is Klebsiella pneumoniae. Description: Antimicrobial activity against beta lactamase KPC-producing Klebsiella pneumoniae isolates by microdilution method in presence of beta-lactamase inhibitor Tazobactam. The method, boiled down:
as §2

The test system of assay [8] is Klebsiella pneumoniae. Description: Antimicrobial activity against beta lactamase KPC-producing Klebsiella pneumoniae isolates assessed as resistance isolates by microdilution method. The method, boiled down:
as §1

The test system of assay [9] is Klebsiella pneumoniae. Description: Antimicrobial activity against multidrug-resistant Klebsiella pneumoniae isolates assessed as resistance isolates by microdilution method. The method in brief:
as §1

The next assay has as its system Pseudomonas aeruginosa. Kind of assay: Antimicrobial activity against Pseudomonas aeruginosa ATCC 27853 by microdilution method.
In the next assay the test system is Escherichia coli. Description: Antimicrobial activity against Escherichia coli ATCC 25922 by microdilution method.
In assay [10] the test system is Klebsiella pneumoniae. Kind of assay: Antimicrobial activity against Klebsiella pneumoniae ATCC 700603 by microdilution method.

The values that follow come from ChEMBL document CHEMBL1649286, “ACHN-490, a neoglycoside with potent in vitro activity against multidrug-resistant Klebsiella pneumoniae isolates” (2009).

Values after ≈ are worked out from the molar mass of the structure shown.

Consider `CC(C)(O/N=C(\C(=O)N[C@@H]1C(=O)N2C(C(=O)[O-])=C(C[n+]3ccccc3)CS[C@H]12)c1csc(N)n1)C(=O)O` [CEFTAZIDIME], for which the Activity came out at 9.8% with Klebsiella pneumoniae [1] and 0% in the assay on Klebsiella pneumoniae [4]. Moreover, the MIC50 in the assay on Klebsiella pneumoniae [2] and against Klebsiella pneumoniae [3] was over 32 µg/mL throughout. Besides, the MIC90 against Klebsiella pneumoniae [2] and in the assay with Klebsiella pneumoniae [3] was over 32 µg/mL throughout.

On to `CCN1CCN(C(=O)N[C@@H](C(=O)N[C@@H]2C(=O)N3[C@@H]2SC(C)(C)[C@@H]3C(=O)O)c2ccccc2)C(=O)C1=O` [PIPERACILLIN], for which the Activity with Klebsiella pneumoniae [5] is reported as 38.2%; in the assay on Klebsiella pneumoniae [6], 0%. Besides, the MIC50 in the assay on Klebsiella pneumoniae [7] is over 64 µg/mL. Besides, the MIC90 with Klebsiella pneumoniae [7] is over 64 µg/mL.

Take `NCC[C@H](O)C(=O)N[C@@H]1C[C@H](N)[C@@H](O[C@H]2O[C@H](CN)CC[C@H]2N)[C@H](O)[C@H]1O[C@H]1O[C@H](CO)[C@@H](O)[C@H](N)[C@H]1O` [ARBEKACIN]: in the assay on Klebsiella pneumoniae [2], the MIC50 turned out to be 4 µg/mL (≈ 7.24 µM) and the MIC90 stood at 16 µg/mL (≈ 29 µM). Further, in the assay with Klebsiella pneumoniae [3], the MIC50 stood at 8 µg/mL (≈ 14.5 µM) and the MIC90 stood at 16 µg/mL (≈ 29 µM).

With `NC[C@@H]1O[C@H](O[C@H]2[C@@H](O)[C@H](O[C@@H]3[C@@H](O)[C@H](N)C[C@H](N)[C@H]3O[C@H]3O[C@H](CN)[C@@H](O)[C@H](O)[C@H]3N)O[C@@H]2CO)[C@H](N)[C@@H](O)[C@@H]1O` [FRAMYCETIN], the MIC50 against Klebsiella pneumoniae [2] and in the assay on Klebsiella pneumoniae [3] was 2 µg/mL (≈ 3.25 µM) in each case. The MIC90 in the assay with Klebsiella pneumoniae [2] and against Klebsiella pneumoniae [3] was 32 µg/mL (≈ 52.1 µM) in each case.

As to `NCC[C@H](O)C(=O)N[C@@H]1C[C@H](N)[C@@H](O[C@H]2O[C@H](CN)[C@@H](O)[C@H](O)[C@H]2O)[C@H](O)[C@H]1O[C@H]1O[C@H](CO)[C@@H](O)[C@H](N)[C@H]1O` [AMIKACIN], the Activity came out at 0% in the assay on Klebsiella pneumoniae [8], 78.4% with Klebsiella pneumoniae [1], 4.9% in the assay on Klebsiella pneumoniae [9] and 48% in the assay on Klebsiella pneumoniae [4]. The MIC50 in the assay with Klebsiella pneumoniae [2] is 2 µg/mL (≈ 3.42 µM); in the assay on Klebsiella pneumoniae [3], 32 µg/mL (≈ 54.6 µM). Moreover, the MIC90 against Klebsiella pneumoniae [2] and in the assay on Klebsiella pneumoniae [3] was 32 µg/mL (≈ 54.6 µM) each time.

`CN(C)c1cc(NC(=O)CNC(C)(C)C)c(O)c2c1C[C@H]1C[C@H]3[C@H](N(C)C)C(O)=C(C(N)=O)C(=O)[C@@]3(O)C(O)=C1C2=O` [TIGECYCLINE]: the values for the Activity with Klebsiella pneumoniae [1] and in the assay with Klebsiella pneumoniae [4] were 90.2% and 96%, respectively. The MIC50 in the assay with Klebsiella pneumoniae [2] and in the assay with Klebsiella pneumoniae [3] was 1 µg/mL (≈ 1.71 µM) in each case. Besides, the MIC90 in the assay with Klebsiella pneumoniae [2] and against Klebsiella pneumoniae [3] was 2 µg/mL (≈ 3.41 µM) throughout.

On to `C[C@@H](O)[C@H]1C(=O)N2C(C(=O)O)=C(SCCNC=N)C[C@H]12` [IMIPENEM ANHYDROUS], for which the Activity in the assay on Klebsiella pneumoniae [1] stood at 75.5%; in the assay on Klebsiella pneumoniae [4], 12%. Besides, the MIC50 in the assay on Klebsiella pneumoniae [2] was determined as 0.5 µg/mL (≈ 1.67 µM); in the assay with Klebsiella pneumoniae [3] it was 8 µg/mL (≈ 26.7 µM). Moreover, the MIC90 was 8 µg/mL (≈ 26.7 µM) in the assay with Klebsiella pneumoniae [2] and over 16 µg/mL in the assay with Klebsiella pneumoniae [3].

Take GENTAMICIN: the Activity with Klebsiella pneumoniae [8] stood at 12%; with Klebsiella pneumoniae [1], 25.5%; in the assay on Klebsiella pneumoniae [9], 39.2%; with Klebsiella pneumoniae [4], 44%. In addition, the MIC50 against Klebsiella pneumoniae [2] and against Klebsiella pneumoniae [3] was 8 µg/mL throughout. Moreover, the values for the MIC90 in the assay on Klebsiella pneumoniae [2] and in the assay with Klebsiella pneumoniae [3] were over 64 µg/mL and 16 µg/mL, respectively.

`NC[C@H]1O[C@H](O[C@H]2[C@H](O)[C@@H](O[C@H]3O[C@H](CO)[C@@H](O)[C@H](N)[C@H]3O)[C@H](N)C[C@@H]2N)[C@H](N)C[C@@H]1O` [TOBRAMYCIN]: the Activity in the assay with Klebsiella pneumoniae [8] turned out to be 92%; in the assay on Klebsiella pneumoniae [1], 10.8%; in the assay on Klebsiella pneumoniae [9] it was 76.5%; in the assay on Klebsiella pneumoniae [4], 8%. Also, the MIC50 with Klebsiella pneumoniae [2] and in the assay on Klebsiella pneumoniae [3] was 32 µg/mL (≈ 68.4 µM) each time. The compound further gave an MIC90 in the assay with Klebsiella pneumoniae [3] of at least 64 µg/mL.

For `CN[C@@H]1[C@@H](O)[C@@H](O[C@@H]2[C@@H](O)[C@H](O[C@H]3OC(CNCCO)=CC[C@H]3N)[C@@H](N)C[C@H]2NC(=O)[C@@H](O)CCN)OC[C@]1(C)O` [PLAZOMICIN], the MIC50 in the assay with Klebsiella pneumoniae [2] and against Klebsiella pneumoniae [3] was 0.5 µg/mL (≈ 0.844 µM) each time. Also, the MIC90 in the assay with Klebsiella pneumoniae [2] and with Klebsiella pneumoniae [3] was 1 µg/mL (≈ 1.69 µM) each time. The MIC in the assay with Pseudomonas aeruginosa is 4 µg/mL (≈ 6.75 µM); against Escherichia coli, 0.5 µg/mL (≈ 0.844 µM); against Klebsiella pneumoniae [10], 0.25 µg/mL (≈ 0.422 µM).
